Data set [1] in a line: Antiproliferative activity against human U937 cells assessed as reduction in cell viability after 72 hrs by celltiter-glo/CCK8 assay. The data set is classed as functional. The settings on record: U-937, 72 h. The procedure, abridged: (§1)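 Cells were seeded at 1 to 3 × 10⁴ cells/mL with serial compound concentrations and incubated 72 h at 37 °C, 5% CO₂. Viability was read by CellTiter-Glo luminescence or CCK-8 absorbance (450/655 nm). GI50 values are from triplicate testing. GIST-T1 and CHO were grown in DMEM/10% FBS; GIST-882, GIST-48B and MV4-11 in IMDM/10% FBS; other lines in RPMI 1640/10% FBS.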

Data set [2] concerns the target T1, Platelet-derived growth factor receptor beta (Homo sapiens, UniProt P09619). Briefly: Inhibition of N-terminal GST-tagged recombinant human PDGFRbeta (amino acids 557-end) expressed in baculovirus infected insect Sf9 cells using Poly(4:1 Glu, Tyr) peptide as substrate after 1 hr by promega ADP-glo assay. The procedure, abridged:
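ADP-Glo luminescence assay. PDGFRβ (10 ng/μL, 9 μL) with poly(Glu4,Tyr1) substrate (0.4 μg/μL) and 100 μM ATP, serially diluted inhibitor, 1 h at 37 °C. ADP-Glo reagent was added for 40 min, then detection reagent for 30 min. IC50 was taken from the dose−response fit.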
(ADP-Glo turns the ADP formed in a reaction into a luminescent signal.)

Data set [3] concerns the target Mast/stem cell growth factor receptor Kit (Homo sapiens) (UniProt P10721). Briefly: Inhibition of cKIT autophosphorylation at Y719 in human GIST882 cells up to 10 uM after 2 hrs by Western blot analysis. Format: cell-based. In general terms: In western blotting, separated proteins are transferred to a membrane and probed.
The nature of data set [4]: Antiproliferative activity against FLT3-ITD dependent human MOLM14 cells assessed as reduction in cell viability after 72 hrs by celltiter-glo/CCK8 assay. The data set is classed as functional. Conditions: MOLM-14, 72 h. The procedure, abridged:
as §1
For orientation: In ATP-based viability assays light output follows the ATP content of the culture.

A short description of data set [5]: AUC(0 to t) in Sprague-Dawley rat plasma at 10 mg/kg, po. The data set is classed as ADME, organism-based. The procedure, abridged:
(§2)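 Male Sprague-Dawley rats, 8 weeks old, fasted overnight, dosed iv or orally. Formulation was 5% DMSO/40% PEG400/55% saline at 1 mg/mL. Blood (~0.2 mL) was drawn from the jugular vein into heparin. Sampling: iv at 1 min to 8 h; oral at 5 min to 24 h. Plasma was separated by centrifugation at 2−8 °C and stored at −80 °C.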

Data set [6] addresses Mast/stem cell growth factor receptor Kit (Homo sapiens) (UniProt P10721). Briefly: Inhibition of cKIT in human GISTT1 cells assessed as suppression of STAT5 phosphorylation at Y694 up to 10 uM after 2 hrs by Western blot analysis. The data set is classed as cell-based.
The target of data set [7] is Platelet-derived growth factor receptor alpha (Homo sapiens) (UniProt P16234). In words: Inhibition of PDGFRalpha phosphorylation at Y849 in human GIST48B cells up to 10 uM after 2 hrs by Western blot analysis. Format: cell-based. The procedure, abridged: (§3)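 Cells were washed in cold PBS, lysed in RIPA and immunoblotted for phospho and total proteins, including pPDGFRα Y849/PDGFRβ Y857 and β-actin.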

The nature of data set [8]: Antitumor activity against human GISTT1 cells xenografted in nu/nu mouse assessed as tumor growth inhibition at 100 mg/kg/day administered through oral gavage after 21 days. Conditions: 504 h, read-out: TGI. The data set is classed as functional. The procedure, abridged:
(§4)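 Female nu/nu mice, 6 weeks old, received 5 × 10⁶ GIST-T1 cells in PBS/Matrigel (1:1) subcutaneously in the right flank. At 100−200 mm³, six mice per group were dosed daily by oral gavage at 25, 50 or 100 mg/kg/d in 0.5% methylcellulose/0.4% Tween80, or vehicle. Tumor volume was taken as (W²×L)/2, with body weight and tumor measured daily. Tumors were stained for Ki67 (IHC, 1:50 antibody) and by TUNEL.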

Data set [9] addresses Mast/stem cell growth factor receptor Kit (Homo sapiens) (UniProt P10721). Briefly: Inhibition of human wild type partial length cKIT expressed in bacterial expression system assessed as residual activity at 1 uM by KinomeScan method. A digest of the protocol: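 KinomeScan competitive binding panel of 468 kinases and mutants, compound tested at 1 μM; read-out is percent activity remaining (binding relative to control).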

Data set [10] can be described thus: AUC(0 to t) in Sprague-Dawley rat plasma at 1 mg/kg, iv. The data set is classed as ADME, organism-based. The procedure, abridged:
as §2

For data set [11], the target named is T1, Platelet-derived growth factor receptor beta. Briefly: Inhibition of PDGFRbeta phosphorylation at Y857 in human GISTT1 cells up to 10 uM after 2 hrs by Western blot analysis. Format: cell-based. A digest of the protocol:
as §3

A short description of data set [12]: Antiproliferative activity against CHL cells assessed as reduction in cell viability after 72 hrs by celltiter-glo/CCK8 assay. Conditions: chinese hamster. Format: cell-based, Cricetulus griseus. A digest of the protocol: as §1
The nature of data set [13]: Antiproliferative activity against cKIT dependent human GISTT1 cells assessed as reduction in cell viability after 72 hrs by celltiter-glo/CCK8 assay. The data set is classed as functional. Conditions: GISTT1, 72 h. The procedure, abridged: as §1
Data set [14] concerns the target Mast/stem cell growth factor receptor Kit (Homo sapiens) (UniProt P10721). In words: Inhibition of cKIT in human GIST48B cells assessed as suppression of STAT5 phosphorylation at Y694 up to 10 uM after 2 hrs by Western blot analysis. Format: cell-based.
Data set [15] is described as follows: Antiproliferative activity against human GIST48B cells assessed as reduction in cell viability after 72 hrs by celltiter-glo/CCK8 assay. Format: functional. A digest of the protocol:
as §1

In data set [16] the target is T1, Platelet-derived growth factor receptor beta. Briefly: Inhibition of PDGFRbeta phosphorylation at Y857 in human GIST882 cells up to 10 uM after 2 hrs by Western blot analysis. The data set is classed as cell-based. A digest of the protocol:
as §3

The target in data set [17] is Platelet-derived growth factor receptor alpha (Homo sapiens) (UniProt P16234). Briefly: Inhibition of PDGFRalpha phosphorylation at Y849 in human GISTT1 cells up to 10 uM after 2 hrs by Western blot analysis. The data set is classed as cell-based. A digest of the protocol: as §3
For data set [18], the target named is T1, Platelet-derived growth factor receptor beta. In words: Inhibition of PDGFRbeta phosphorylation at Y857 in human GIST48B cells up to 10 uM after 2 hrs by Western blot analysis. The data set is classed as cell-based. A digest of the protocol:
as §3

Data set [19] deals with Mast/stem cell growth factor receptor Kit (Homo sapiens), P10721 [T670I]. Briefly: Inhibition of Tel-fused cKIT T670I mutant (unknown origin) transfected in mouse BAF3 cells assessed as decrease in cell proliferation after 72 hrs by celltiter-glo/CCK8 assay. Format: cell-based. A digest of the protocol: (§5)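 Stable BaF3 lines made by retroviral transduction with mutagenized TEL-KIT MSCV vectors, puromycin selection 48 h, then gradual IL-3 withdrawal until IL-3-independent; grown in RPMI 1640 with 10% FBS. Cells at 1 to 3 × 10⁴ cells/mL exposed to a concentration series for 72 h; viability read by CellTiter-Glo luminescence or CCK-8 absorbance (450/655 nm); GI50 from triplicate testing.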

For data set [20], the system named is Mast/stem cell growth factor receptor Kit (Homo sapiens), P10721 [V559D]. In words: Inhibition of Tel-fused cKIT V559D mutant (unknown origin) transfected in mouse BAF3 cells assessed as decrease in cell proliferation after 72 hrs by celltiter-glo/CCK8 assay. Format: cell-based. A digest of the protocol: as §5
Data set [21] relates to Mast/stem cell growth factor receptor Kit (Homo sapiens), P10721 [V654A]. Briefly: Inhibition of Tel-fused cKIT V654A mutant (unknown origin) transfected in mouse BAF3 cells assessed as decrease in cell proliferation after 72 hrs by celltiter-glo/CCK8 assay. Format: cell-based. A digest of the protocol: as §5
Data set [22] concerns the target Mast/stem cell growth factor receptor Kit (Homo sapiens) (UniProt P10721). Briefly: Inhibition of cKIT in human GIST48B cells assessed as suppression of S6K phosphorylation at T389 up to 10 uM after 2 hrs by Western blot analysis. Format: cell-based.
The subject of the next data set is GISTT1. In words: Antitumor activity against human GISTT1 cells xenografted in nu/nu mouse assessed as suppression of proliferation at 25 to 100 mg/kg/day administered through oral gavage after 21 days by Ki67 assay. Format: functional, organism-based. A digest of the protocol:
as §4

Calls of active or inactive are those of the source. No cut-off for these calls is given here.

For orientation: GI50 means the concentration at which growth is held to half of that of the control. As a reminder, the IC50 is the concentration needed to halve the response being measured. As usually defined, the AUC(0-t) is the area under the concentration-time curve up to a stated or last time point.

T1 sequence (P09619 whole entry, the tested form may be a part): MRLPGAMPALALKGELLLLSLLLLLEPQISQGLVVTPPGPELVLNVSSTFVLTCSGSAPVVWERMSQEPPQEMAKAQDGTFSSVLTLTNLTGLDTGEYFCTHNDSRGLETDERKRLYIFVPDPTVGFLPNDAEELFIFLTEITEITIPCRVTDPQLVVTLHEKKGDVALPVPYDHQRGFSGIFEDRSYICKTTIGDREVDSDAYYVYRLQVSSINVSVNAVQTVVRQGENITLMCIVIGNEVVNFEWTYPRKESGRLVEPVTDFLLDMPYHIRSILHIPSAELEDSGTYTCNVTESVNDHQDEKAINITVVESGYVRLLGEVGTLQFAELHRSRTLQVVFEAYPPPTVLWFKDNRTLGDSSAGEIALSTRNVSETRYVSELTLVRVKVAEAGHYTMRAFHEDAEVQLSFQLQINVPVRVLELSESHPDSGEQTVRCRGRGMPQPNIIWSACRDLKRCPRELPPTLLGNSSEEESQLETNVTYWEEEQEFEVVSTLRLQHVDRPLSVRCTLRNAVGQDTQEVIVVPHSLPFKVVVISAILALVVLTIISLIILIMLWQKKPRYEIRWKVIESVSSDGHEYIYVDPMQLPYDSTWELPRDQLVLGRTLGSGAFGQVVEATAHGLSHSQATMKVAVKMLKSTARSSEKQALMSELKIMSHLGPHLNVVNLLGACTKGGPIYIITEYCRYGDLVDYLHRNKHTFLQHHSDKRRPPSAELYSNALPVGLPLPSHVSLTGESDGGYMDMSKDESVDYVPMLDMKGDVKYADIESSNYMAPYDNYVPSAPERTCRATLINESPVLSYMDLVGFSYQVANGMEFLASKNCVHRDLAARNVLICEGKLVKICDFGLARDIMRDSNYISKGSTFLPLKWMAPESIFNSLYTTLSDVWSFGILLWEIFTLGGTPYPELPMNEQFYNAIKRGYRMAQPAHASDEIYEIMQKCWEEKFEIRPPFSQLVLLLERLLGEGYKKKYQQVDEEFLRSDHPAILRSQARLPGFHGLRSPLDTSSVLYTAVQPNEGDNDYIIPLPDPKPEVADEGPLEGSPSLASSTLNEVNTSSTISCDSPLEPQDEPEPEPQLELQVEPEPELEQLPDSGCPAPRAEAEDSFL
Mast/stem cell growth factor receptor Kit (Homo sapiens), sequence (P10721 whole entry): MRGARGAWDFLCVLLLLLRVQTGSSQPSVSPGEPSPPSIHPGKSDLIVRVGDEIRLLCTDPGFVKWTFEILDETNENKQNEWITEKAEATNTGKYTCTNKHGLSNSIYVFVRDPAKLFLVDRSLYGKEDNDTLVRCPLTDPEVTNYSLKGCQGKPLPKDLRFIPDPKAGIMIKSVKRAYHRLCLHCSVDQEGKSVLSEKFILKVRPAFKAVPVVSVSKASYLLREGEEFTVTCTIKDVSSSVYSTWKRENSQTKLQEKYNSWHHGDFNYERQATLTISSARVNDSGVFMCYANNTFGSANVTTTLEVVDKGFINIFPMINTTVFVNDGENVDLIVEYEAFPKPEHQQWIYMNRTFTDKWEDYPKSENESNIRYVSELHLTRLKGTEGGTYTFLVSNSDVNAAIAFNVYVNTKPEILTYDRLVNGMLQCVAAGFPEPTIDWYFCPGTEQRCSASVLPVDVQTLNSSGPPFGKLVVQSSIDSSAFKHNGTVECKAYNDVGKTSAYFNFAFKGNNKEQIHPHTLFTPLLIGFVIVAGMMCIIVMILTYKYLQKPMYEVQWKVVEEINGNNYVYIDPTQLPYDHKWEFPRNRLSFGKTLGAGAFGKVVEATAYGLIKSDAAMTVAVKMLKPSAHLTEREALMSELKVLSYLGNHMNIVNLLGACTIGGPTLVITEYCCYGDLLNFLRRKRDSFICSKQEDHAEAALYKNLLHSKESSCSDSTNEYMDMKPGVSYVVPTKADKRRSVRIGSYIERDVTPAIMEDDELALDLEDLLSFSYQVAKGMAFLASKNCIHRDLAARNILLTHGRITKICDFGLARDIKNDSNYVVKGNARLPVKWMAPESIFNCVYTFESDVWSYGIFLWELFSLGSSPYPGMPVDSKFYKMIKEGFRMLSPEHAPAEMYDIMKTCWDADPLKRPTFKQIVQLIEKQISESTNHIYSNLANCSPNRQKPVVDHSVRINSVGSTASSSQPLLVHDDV
Platelet-derived growth factor receptor alpha (Homo sapiens), sequence (P16234 whole entry): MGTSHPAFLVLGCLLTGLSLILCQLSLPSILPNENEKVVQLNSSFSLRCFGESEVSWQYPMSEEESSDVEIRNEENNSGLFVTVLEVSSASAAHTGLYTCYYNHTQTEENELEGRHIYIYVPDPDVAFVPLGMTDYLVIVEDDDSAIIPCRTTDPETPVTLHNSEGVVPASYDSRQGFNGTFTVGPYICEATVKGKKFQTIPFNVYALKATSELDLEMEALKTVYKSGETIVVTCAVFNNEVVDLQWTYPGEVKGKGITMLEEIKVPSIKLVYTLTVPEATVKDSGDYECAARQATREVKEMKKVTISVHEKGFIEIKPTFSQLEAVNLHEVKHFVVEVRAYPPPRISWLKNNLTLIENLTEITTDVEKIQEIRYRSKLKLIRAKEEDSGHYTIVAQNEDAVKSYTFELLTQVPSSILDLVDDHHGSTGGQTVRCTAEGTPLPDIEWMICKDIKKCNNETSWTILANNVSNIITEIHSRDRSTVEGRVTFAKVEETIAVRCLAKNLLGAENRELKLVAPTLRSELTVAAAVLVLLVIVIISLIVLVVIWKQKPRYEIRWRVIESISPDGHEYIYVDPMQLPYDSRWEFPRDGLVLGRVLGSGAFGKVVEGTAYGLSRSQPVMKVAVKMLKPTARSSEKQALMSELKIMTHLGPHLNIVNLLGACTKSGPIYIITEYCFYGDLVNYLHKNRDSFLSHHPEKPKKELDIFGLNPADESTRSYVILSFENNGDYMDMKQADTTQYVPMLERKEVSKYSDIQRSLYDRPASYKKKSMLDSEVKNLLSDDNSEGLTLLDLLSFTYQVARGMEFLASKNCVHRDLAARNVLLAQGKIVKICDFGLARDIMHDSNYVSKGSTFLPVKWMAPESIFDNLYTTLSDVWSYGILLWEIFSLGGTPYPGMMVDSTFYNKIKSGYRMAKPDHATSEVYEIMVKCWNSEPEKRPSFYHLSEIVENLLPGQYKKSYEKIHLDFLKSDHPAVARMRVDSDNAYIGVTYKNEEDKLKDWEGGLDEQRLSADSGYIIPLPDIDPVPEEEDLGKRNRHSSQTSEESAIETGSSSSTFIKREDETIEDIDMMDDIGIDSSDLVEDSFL
Mast/stem cell growth factor receptor Kit (Homo sapiens), P10721 [V654A], sequence (P10721 whole entry V654A, the tested form may be a part): as the sequence (P10721 whole entry) above, with V654A counted along it
Mast/stem cell growth factor receptor Kit (Homo sapiens), P10721 [V559D], sequence (P10721 whole entry V559D, the tested form may be a part): as the sequence (P10721 whole entry) above, with V559D counted along it
Mast/stem cell growth factor receptor Kit (Homo sapiens), P10721 [T670I], sequence (P10721 whole entry T670I, the tested form may be a part): as the sequence (P10721 whole entry) above, with T670I counted along it

Regarding `Cc1ccc(NC(=O)c2cccc(C(F)(F)F)c2)cc1OC1CCN(C(=O)c2ccncc2)CC1`, the concentration for 50% growth inhibition (GI50) was > 10 µM in data set [1]; > 10 µM in [4]; 0.021 µM in data set [13]; > 10 µM in [15]; 8.24 µM in [19]; 0.04 µM in data set [20]. Also, the GI50 in data set [21] is 1.03 µM. The IC50 in data set [2] turned out to be 0.12 µM. Moreover, the inhibition result in data set [3], in [6], in data set [7], in data set [11], in data set [14] and in data set [16] was “Active” each time. For the same molecule, the inhibition entry in data set [17] and in data set [18] was “Active” each time. Further, the figures for the AUC(0-t) in data set [5] and in data set [10] were 715 ng·h/mL and 198 ng·h/mL, respectively. In addition, the inhibition in vivo at 100 mg/kg/day in data set [8] amounted to 49%. For the same molecule, the Activity in [9] was found to be 0.45%. Also, the GI50 at 72 h in [12] is > 10 µM. The inhibition result in [22] was “inactive”. In addition, in the data set with GISTT1, the result was Active.

For the origin of these results see ChEMBL document CHEMBL3808357, “Discovery of N-(3-((1-Isonicotinoylpiperidin-4-yl)oxy)-4-methylphenyl)-3-(trifluoromethyl)benzamide (CHMFL-KIT-110) as a Selective, Potent, and Orally Available Type II c-KIT Kinase Inhibitor for Gastrointestinal Stromal Tumors (GISTs)” (J Med Chem, 2016).
